Source: ChEMBL document CHEMBL1629656, “Oritavancin kills stationary-phase and biofilm Staphylococcus aureus cells in vitro” (Antimicrob Agents Chemother, 2009)
Values after ≈ are worked out from the molar mass of the structure shown. Active and inactive are the calls of the source. The rule behind the calls is not given here.

What was measured:
Staphylococcus aureus [1] = assay: Bactericidal activity against exponential-phase methicillin-sensitive Staphylococcus aureus ATCC 29213 assessed as log reduction in bacterial count at 16 ug/ml within 15 mins by time kill analysis; format: functional
Outline: (§1)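 Short (2-h) time-kill of ATCC 29213 at OD600 0.005 (~10^6 CFU/ml) in 10 mM HEPES-Cl pH 7.5 with 50 μg/ml CaCl2. Exponential cells had 5 mM glucose and stationary cells none. Oritavancin was tested without polysorbate 80; viable counts were taken by serial dilution plating. Three repeats; one shown.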

Staphylococcus aureus [2] = assay: Inhibition of cell division in stationary-phase methicillin-resistant Staphylococcus aureus ATCC 43300 assessed as absence of appearance of septal midline at 16 ug/ml by transmission electron microscopy; format: functional, organism-based
Outline: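 Stationary-phase MRSA ATCC 43300 (5 × 10^7 CFU/ml) exposed for 3 h in nutrient-depleted CAMHB. Cells were fixed in 2.5% glutaraldehyde, post-fixed in 2% osmium tetroxide and en bloc stained with uranyl acetate. Samples were ethanol-dehydrated, embedded in LR White, thin-sectioned, and stained with uranyl acetate/lead citrate. Septa were viewed by TEM at 100 kV.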

Staphylococcus aureus [3] = assay: Antimicrobial activity against stationary-phase methicillin-sensitive Staphylococcus aureus ATCC 29213 grown on nutrient-depleted CAMHB medium assessed as membrane permeability at 16 ug/ml after 30 mins by propidium iodide staining-based fluorescence spectrophotometry; format: functional, organism-based
Outline: (§2)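 Cells prepared as for depolarization: exponential-phase ATCC 29213 in HEPES-CaCl2 buffer with 5 mM glucose, stationary-phase without glucose, final OD600 0.005. Stained with 5 μM Syto 9 plus 30 μM propidium iodide. Fluorescence (ex 485/em 535 nm) monitored for 30 min after drug addition, without polysorbate 80. Three repeats; one shown.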

Staphylococcus aureus [4] = assay: Bactericidal activity against stationary-phase methicillin-sensitive Staphylococcus aureus ATCC 29213 assessed as log reduction in bacterial count at 16 ug/ml within 2 hrs by time kill analysis; format: functional; outline: as §1
Staphylococcus aureus [5] = assay: Antimicrobial activity against 4.6 X 10^6 CFU/peg methicillin-susceptible Staphylococcus aureus ATCC 29213 assessed as inhibition of biofilm formation after 24 hrs by serial dilution method
Staphylococcus aureus [6] = assay: Bactericidal activity against exponential-phase methicillin-sensitive Staphylococcus aureus ATCC 29213 grown on nutrient-depleted CAMHB medium at 4 ug/ml after 24 hrs by time kill analysis; format: functional, organism-based
Staphylococcus aureus [7] = assay: Antimicrobial activity against methicillin-sensitive Staphylococcus aureus ATCC 29213 assessed as inhibition of biofilm formation after 24 hrs by serial dilution method in presence of 0.002% polysorbate 80; format: functional
Staphylococcus aureus [8] = assay: Antimicrobial activity against methicillin-resistant Staphylococcus aureus ATCC 33591 assessed as inhibition of biofilm formation after 24 hrs by serial dilution method in presence of 0.002% polysorbate 80; format: functional
Staphylococcus aureus [9] = assay: Antimicrobial activity against exponential-phase methicillin-sensitive Staphylococcus aureus ATCC 29213 grown on nutrient-depleted CAMHB medium assessed as membrane depolarization at 16 ug/ml after 30 mins using DiSC3(5) dye based fluorescence spectrophotometry; format: functional, organism-based
Outline: (§3)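 MSSA ATCC 29213 exponential-phase cells (OD600 ≈0.25 subculture in CAMHB) or stationary-phase cells were washed in 10 mM HEPES-Cl pH 7.5 with 50 μg/ml CaCl2; buffer had 5 mM glucose for exponential cells and none for stationary cells. Cells were loaded with 1.5 μM DiSC3(5) for 30 min in the dark, then diluted to OD600 0.005. Drug was added without polysorbate 80 and fluorescence (ex 612/em 665 nm) followed in real time for 30 min. Three repeats; one shown.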

Staphylococcus aureus [10] = assay: Bactericidal activity against stationary-phase vancomycin-resistant Staphylococcus aureus isolate VRS5 grown on nutrient-depleted CAMHB medium 16 ug/ml after 24 hrs by time kill analysis; format: functional, organism-based
Outline: (§4)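 Overnight stationary-phase cultures inoculated at ~10^7 CFU/ml into strain-matched spent CAMHB (pH 7.0, filter-sterilized). Oritavancin was kept at 0.002% polysorbate 80; daptomycin wells had 50 μg/ml CaCl2. Incubation at 37°C, 225 rpm. Samples were charcoal-quenched (25 mg/ml) before plating; points are means of duplicates. Bactericidal means ≥3-log drop at 24 h versus inoculum. ≥3 repeats.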

Staphylococcus aureus [11] = assay: Bactericidal activity against stationary-phase methicillin-sensitive Staphylococcus aureus ATCC 29213 grown on nutrient-depleted CAMHB medium at 16 ug/ml after 24 hrs by time kill analysis; format: functional, organism-based; outline: as §4
Staphylococcus aureus [12] = assay: Bactericidal activity against exponential-phase methicillin-sensitive Staphylococcus aureus ATCC 29213 grown on nutrient-depleted CAMHB medium at 16 ug/ml after 24 hrs by time kill analysis; format: functional, organism-based
Staphylococcus aureus [13] = assay: Bactericidal activity against exponential-phase methicillin-sensitive Staphylococcus aureus ATCC 29213 grown on nutrient-depleted CAMHB medium at 0.5 ug/ml after 24 hrs by time kill analysis; format: functional, organism-based
Staphylococcus aureus [14] = assay: Antimicrobial activity against vancomycin-resistant Staphylococcus aureus isolate VRS5 planktonic cells by broth microdilution method in presence of 0.002% polysorbate 80; format: functional
Staphylococcus aureus [15] = assay: Bactericidal activity against stationary-phase methicillin-sensitive Staphylococcus aureus ATCC 29213 grown on nutrient-depleted CAMHB medium at 4 ug/ml after 24 hrs by time kill analysis; format: functional, organism-based; outline: as §4
Staphylococcus aureus [16] = assay: Antimicrobial activity against vancomycin-resistant Staphylococcus aureus isolate VRS5 assessed as inhibition of biofilm formation after 24 hrs by serial dilution method in presence of 0.002% polysorbate 80; format: functional
Staphylococcus aureus [17] = assay: Antimicrobial activity against stationary-phase methicillin-sensitive Staphylococcus aureus ATCC 29213 grown on nutrient-depleted CAMHB medium assessed as membrane depolarization at 16 ug/ml after 30 mins using DiSC3(5) dye based fluorescence spectrophotometry; format: functional, organism-based; outline: as §3
Staphylococcus aureus [18] = assay: Antimicrobial activity against exponential-phase methicillin-sensitive Staphylococcus aureus ATCC 29213 grown on nutrient-depleted CAMHB medium assessed as membrane permeability at 16 ug/ml after 30 mins by propidium iodide staining-based fluorescence spectrophotometry; format: functional, organism-based; outline: as §2
Staphylococcus aureus [19] = assay: Bactericidal activity against exponential-phase methicillin-sensitive Staphylococcus aureus ATCC 29213 assessed as log reduction in bacterial count at 4 ug/ml within 2 hrs by time kill analysis; format: functional
Staphylococcus aureus [20] = assay: Antimicrobial activity against stationary-phase methicillin-sensitive Staphylococcus aureus ATCC 29213 membrane depolarization at 4 ug/ml after 30 mins using DiSC3(5) dye based fluorescence spectrophotometry; format: functional, organism-based
Outline: (§5)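 Cells loaded with 1.5 μM DiSC3(5) 30 min in the dark at ambient temperature, diluted to OD600 0.005. Drug added without polysorbate 80. Fluorescence (ex 612/em 665 nm) followed for 30 min. Three repeats.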

Staphylococcus aureus [21] = assay: Antimicrobial activity against exponential-phase methicillin-sensitive Staphylococcus aureus ATCC 29213 assessed as membrane permeability at 4 ug/ml after 30 mins by propidium iodide staining-based fluorescence spectrophotometry; format: functional, organism-based
Outline: (§6)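 Cells prepared as for depolarization, in HEPES-CaCl2 buffer with glucose (exponential) or without (stationary), OD600 0.005. Syto 9 at 5 μM and propidium iodide at 30 μM. Drug added without polysorbate 80. Loss of Syto 9 fluorescence (ex 485/em 535 nm) read for 30 min. Three repeats.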

Staphylococcus aureus [22] = assay: Antimicrobial activity against stationary-phase methicillin-sensitive Staphylococcus aureus ATCC 29213 assessed as membrane permeability at 4 ug/ml after 30 mins by propidium iodide staining-based fluorescence spectrophotometry; format: functional, organism-based; outline: as §6
Staphylococcus aureus [23] = assay: Bactericidal activity against stationary-phase vancomycin-resistant Staphylococcus aureus isolate VRS5 grown on nutrient-depleted CAMHB medium at 4 ug/ml after 24 hrs by time kill analysis; format: functional, organism-based; outline: as §4
Staphylococcus aureus [24] = assay: Bactericidal activity against stationary-phase vancomycin-resistant Staphylococcus aureus isolate VRS5 grown on nutrient-depleted CAMHB medium at 2 ug/ml after 24 hrs by time kill analysis
Staphylococcus aureus [25] = assay: Bactericidal activity against stationary-phase methicillin-resistant Staphylococcus aureus ATCC 33591 grown on nutrient-depleted CAMHB medium at 2 ug/ml after 24 hrs by time kill analysis; format: functional, organism-based; outline: as §4
Staphylococcus aureus [26] = assay: Bactericidal activity against stationary-phase methicillin-resistant Staphylococcus aureus ATCC 33591 grown on nutrient-depleted CAMHB medium at 4 ug/ml after 24 hrs by time kill analysis; format: functional, organism-based; outline: as §4
Staphylococcus aureus [27] = assay: Antimicrobial activity against exponential-phase methicillin-sensitive Staphylococcus aureus ATCC 29213 assessed as membrane depolarization at 4 ug/ml after 30 mins using DiSC3(5) dye based fluorescence spectrophotometry; format: functional, organism-based; outline: as §5
Staphylococcus aureus [28] = assay: Bactericidal activity against stationary-phase methicillin-sensitive Staphylococcus aureus ATCC 29213 assessed as log reduction in bacterial count at 4 ug/ml within 2 hrs by time kill analysis; format: functional
Homo sapiens = assay: fCmax in human at 450 […]; format: ADME, organism-based; details: in vivo
Staphylococcus aureus [29] = assay: Antimicrobial activity against methicillin-resistant Staphylococcus aureus ATCC 33591 planktonic cells by broth microdilution method in presence of 0.002% polysorbate 80; format: functional
Staphylococcus aureus [30] = assay: Antimicrobial activity against methicillin-sensitive Staphylococcus aureus ATCC 29213 planktonic cells by broth microdilution method in presence of 0.002% polysorbate 80; format: functional
Staphylococcus aureus [31] = assay: Antimicrobial activity against 4.6 X 10^6 CFU/peg methicillin-susceptible Staphylococcus aureus ATCC 29213 planktonic cells by broth microdilution method
Staphylococcus aureus [32] = assay: Bacteriostatic activity against stationary-phase vancomycin-resistant Staphylococcus aureus isolate VRS5 grown on nutrient-depleted CAMHB medium at 8 ug/ml after 24 hrs by time kill analysis; format: functional, organism-based; outline: as §4
Staphylococcus aureus [33] = assay: Bacteriostatic activity against stationary-phase methicillin-resistant Staphylococcus aureus ATCC 33591 grown on nutrient-depleted CAMHB medium at 8 ug/ml after 24 hrs by time kill analysis; format: functional, organism-based; outline: as §4

Row | SMILES | Activity (Staphylococcus aureus [6]) | MBEC (Staphylococcus aureus [7]) [µg/mL] | MBEC (Staphylococcus aureus [8]) | Activity (Staphylococcus aureus [11]) | Activity (Staphylococcus aureus [12]) | Activity (Staphylococcus aureus [13]) | MIC (Staphylococcus aureus [14]) [µg/mL] | Activity (Staphylococcus aureus [15]) | Activity (Staphylococcus aureus [23]) | Activity (Staphylococcus aureus [24]) | Activity (Staphylococcus aureus [25]) | Activity (Staphylococcus aureus [26]) | MIC (Staphylococcus aureus [30]) [µg/mL] | also measured
1 | CN[C@H](CC(C)C)C(=O)N[C@H]1C(=O)N[C@@H](CC(N)=O)C(=O)N[C@H]2C(=O)N[C@H]3C(=O)N[C@H](C(=O)N[C@H](C(=O)O)c4cc(O)cc(O)c4-c4cc3ccc4O)[C@H](O)c3ccc(c(Cl)c3)Oc3cc2cc(c3O[C@@H]2O[C@H](CO)[C@@H](O)[C@H](O)[C@H]2O[C@H]2C[C@](C)(N)[C@H](O)[C@H](C)O2)Oc2ccc(cc2Cl)[C@H]1O [VANCOMYCIN] | Active | >128 | >=128 ug ml-1 | inactive | Active | Active | > 128 | inactive |  |  |  |  |  | Activity (Staphylococcus aureus [1]): inactive; inhibition (Staphylococcus aureus [2]): inactive; Activity (Staphylococcus aureus [3]): inactive; Activity (Staphylococcus aureus [4]): inactive; MBEC (Staphylococcus aureus [5]): >128 µg/mL; Activity (Staphylococcus aureus [9]): inactive; Activity (Staphylococcus aureus [10]): inactive; MBEC (Staphylococcus aureus [16]): >128 µg/mL; Activity (Staphylococcus aureus [17]): inactive; Activity (Staphylococcus aureus [18]): inactive
2 | CCCCCCCCCC(=O)N[C@@H](Cc1c[nH]c2ccccc12)C(=O)N[C@H](CC(N)=O)C(=O)N[C@@H](CC(=O)O)C(=O)N[C@@H]1C(=O)NCC(=O)N[C@@H](CCCN)C(=O)N[C@@H](CC(=O)O)C(=O)N[C@H](C)C(=O)N[C@@H](CC(=O)O)C(=O)NCC(=O)N[C@H](CO)C(=O)N[C@@H]([C@H](C)CC(=O)O)C(=O)N[C@@H](CC(=O)c2ccccc2N)C(=O)O[C@@H]1C | Active |  |  | inactive | Active | Active |  | inactive | inactive | inactive | Active | Active |  | FC (Staphylococcus aureus [19]): 3.4; Activity (Staphylococcus aureus [20]): inactive; Activity (Staphylococcus aureus [21]): Active; Activity (Staphylococcus aureus [22]): inactive; Activity (Staphylococcus aureus [27]): Active; FC (Staphylococcus aureus [28]): 0.7
3 | CO[C@H]1/C=C/O[C@@]2(C)Oc3c(C)c(O)c4c(O)c(c(/C=N/N5CCN(C)CC5)c(O)c4c3C2=O)NC(=O)/C(C)=C\C=C\[C@H](C)[C@H](O)[C@@H](C)[C@@H](O)[C@@H](C)[C@H](OC(C)=O)[C@@H]1C [RIFAMPIN] |  | 4 | 0.25 µg/mL |  |  |  | < 0.03 |  | inactive | inactive | Active | Active | < 0.02 | fCmax (Homo sapiens): 2 µg/mL; MIC (Staphylococcus aureus [29]): < 0.03 µg/mL
4 | CC(=O)NC[C@H]1CN(c2ccc(N3CCOCC3)c(F)c2)C(=O)O1 [LINEZOLID] |  | >128 |  |  |  |  |  |  |  |  |  |  | 8 | MIC (Staphylococcus aureus [31]): 8 µg/mL (≈ 23.7 µM); Activity (Staphylococcus aureus [32]): inactive; Activity (Staphylococcus aureus [33]): inactive
